Test results published in ChEMBL document CHEMBL1221358, “Application of a novel in silico high-throughput screen to identify selective inhibitors for protein-protein interactions” (Bioorg Med Chem Lett, 2010).
Calls of active or inactive are those of the source. The rule behind the calls is not given here.

Columns and labels:
[1] = biological target: T1, Toll-like receptor 4 (Mus musculus) (UniProt Q9QUK6); experiment: Inhibition of LPS-induced TLR4 activation in mouse RAW264.7 cells at 200 nM to 200 uM; format: cell-based
T1 sequence (whole entry): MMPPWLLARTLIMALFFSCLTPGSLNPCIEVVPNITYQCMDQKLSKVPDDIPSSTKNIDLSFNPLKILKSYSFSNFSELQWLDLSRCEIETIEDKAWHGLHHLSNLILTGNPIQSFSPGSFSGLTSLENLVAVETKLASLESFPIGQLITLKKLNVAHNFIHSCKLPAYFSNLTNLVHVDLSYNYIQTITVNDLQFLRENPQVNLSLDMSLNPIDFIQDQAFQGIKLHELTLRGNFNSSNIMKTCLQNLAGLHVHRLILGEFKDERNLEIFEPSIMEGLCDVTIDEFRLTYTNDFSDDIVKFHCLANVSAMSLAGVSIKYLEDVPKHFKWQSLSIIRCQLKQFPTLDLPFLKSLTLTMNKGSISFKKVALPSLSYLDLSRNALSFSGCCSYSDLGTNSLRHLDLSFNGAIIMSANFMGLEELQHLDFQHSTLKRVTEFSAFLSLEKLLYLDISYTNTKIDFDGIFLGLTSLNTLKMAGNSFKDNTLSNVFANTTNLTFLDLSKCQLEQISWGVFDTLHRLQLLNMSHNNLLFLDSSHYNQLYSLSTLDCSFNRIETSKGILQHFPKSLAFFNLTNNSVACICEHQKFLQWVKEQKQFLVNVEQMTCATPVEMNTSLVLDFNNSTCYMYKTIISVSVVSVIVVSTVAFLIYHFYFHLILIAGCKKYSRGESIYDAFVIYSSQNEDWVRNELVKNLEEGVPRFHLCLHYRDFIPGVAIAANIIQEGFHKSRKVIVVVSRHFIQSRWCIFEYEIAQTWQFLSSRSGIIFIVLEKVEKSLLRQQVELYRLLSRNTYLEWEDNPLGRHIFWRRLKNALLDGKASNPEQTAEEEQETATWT
In short: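 RAW264.7 mouse macrophages plated at 2×10^5 cells/ml on glass-bottom dishes 18 h before imaging. Washed with HBSS/25 mM HEPES pH 7.4, then placed in warmed conditioned Hanks imaging medium. Live-cell frames taken every 7.5 s: 5 baseline frames, vehicle or antagonist added, 20 frames, then LPS (E. coli 0111:B4) added, 20 further frames. C5a added to non-responding dishes to confirm the cells could respond.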

RAW264.7 = experiment: Cytotoxicity against mouse RAW264.7 cells; format: cell-based
[2] = biological target: Toll-like receptor 4 (Homo sapiens) (UniProt O00206); experiment: Inhibition of TLR4 binding to […]
[3] = biological target: T1, Toll-like receptor 4 (Mus musculus); experiment: Inhibition TLR4-mediated NO production in mouse RAW264.7 cells at 300 nM
[4] = biological target: T2, Toll-like receptor 3 (Mus musculus) (UniProt Q99MB1); experiment: Inhibition TLR3-mediated NO production in mouse RAW264.7 cells at 300 nM
T2 sequence (whole entry): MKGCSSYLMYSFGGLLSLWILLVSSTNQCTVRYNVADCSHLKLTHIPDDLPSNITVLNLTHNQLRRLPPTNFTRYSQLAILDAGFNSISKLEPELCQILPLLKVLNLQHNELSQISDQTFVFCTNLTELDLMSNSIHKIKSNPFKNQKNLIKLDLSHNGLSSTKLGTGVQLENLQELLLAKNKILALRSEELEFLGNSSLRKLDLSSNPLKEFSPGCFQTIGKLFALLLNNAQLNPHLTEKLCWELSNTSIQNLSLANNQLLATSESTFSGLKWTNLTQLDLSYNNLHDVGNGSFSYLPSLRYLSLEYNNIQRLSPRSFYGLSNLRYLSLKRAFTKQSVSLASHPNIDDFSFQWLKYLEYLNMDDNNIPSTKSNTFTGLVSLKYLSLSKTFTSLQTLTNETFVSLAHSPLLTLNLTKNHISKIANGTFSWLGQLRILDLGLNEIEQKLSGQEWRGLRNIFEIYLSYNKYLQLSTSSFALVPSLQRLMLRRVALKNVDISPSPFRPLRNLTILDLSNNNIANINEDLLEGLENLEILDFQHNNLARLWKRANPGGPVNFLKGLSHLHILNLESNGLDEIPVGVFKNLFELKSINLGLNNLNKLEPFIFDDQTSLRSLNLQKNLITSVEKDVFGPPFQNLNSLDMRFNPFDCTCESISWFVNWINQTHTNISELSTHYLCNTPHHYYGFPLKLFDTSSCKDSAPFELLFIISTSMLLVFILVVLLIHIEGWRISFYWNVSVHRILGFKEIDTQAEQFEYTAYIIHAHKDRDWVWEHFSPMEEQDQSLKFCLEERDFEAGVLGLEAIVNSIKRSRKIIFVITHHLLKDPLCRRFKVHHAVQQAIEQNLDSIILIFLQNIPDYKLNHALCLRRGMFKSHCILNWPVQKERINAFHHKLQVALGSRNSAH

[5] = biological target: Toll-like receptor 2 (Mus musculus) (UniProt Q9QUN7); experiment: Inhibition TLR2-mediated NO production in mouse RAW264.7 cells at 300 nM
[6] = biological target: T3, Toll-like receptor 6 (Mus musculus) (UniProt Q9EPW9); experiment: Inhibition TLR6-mediated NO production in mouse RAW264.7 cells at 300 nM
T3 sequence (whole entry): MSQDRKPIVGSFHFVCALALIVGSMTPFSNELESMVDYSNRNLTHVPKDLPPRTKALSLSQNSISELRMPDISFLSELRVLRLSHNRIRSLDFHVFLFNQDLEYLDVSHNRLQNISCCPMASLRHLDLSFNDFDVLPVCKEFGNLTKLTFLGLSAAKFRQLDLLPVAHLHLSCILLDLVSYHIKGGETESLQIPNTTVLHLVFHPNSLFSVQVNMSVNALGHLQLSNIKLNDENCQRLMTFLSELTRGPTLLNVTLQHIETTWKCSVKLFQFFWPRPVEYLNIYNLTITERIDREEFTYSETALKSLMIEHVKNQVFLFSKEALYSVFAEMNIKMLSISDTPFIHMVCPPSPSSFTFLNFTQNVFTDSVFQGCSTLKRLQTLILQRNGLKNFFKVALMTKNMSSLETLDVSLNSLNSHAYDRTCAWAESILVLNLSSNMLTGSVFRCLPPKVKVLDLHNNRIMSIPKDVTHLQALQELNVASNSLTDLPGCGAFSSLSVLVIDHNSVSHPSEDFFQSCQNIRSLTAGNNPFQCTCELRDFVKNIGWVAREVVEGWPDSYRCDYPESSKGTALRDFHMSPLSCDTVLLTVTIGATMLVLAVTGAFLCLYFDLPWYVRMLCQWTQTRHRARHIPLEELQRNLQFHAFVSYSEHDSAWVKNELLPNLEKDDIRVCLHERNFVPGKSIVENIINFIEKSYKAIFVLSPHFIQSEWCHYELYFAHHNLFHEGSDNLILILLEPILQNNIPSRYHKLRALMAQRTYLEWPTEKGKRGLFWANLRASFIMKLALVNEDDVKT

[7] = biological target: T4, Toll-like receptor 7 (Mus musculus) (UniProt P58681); experiment: Inhibition TLR7-mediated NO production in mouse RAW264.7 cells at 300 nM
T4 sequence (whole entry): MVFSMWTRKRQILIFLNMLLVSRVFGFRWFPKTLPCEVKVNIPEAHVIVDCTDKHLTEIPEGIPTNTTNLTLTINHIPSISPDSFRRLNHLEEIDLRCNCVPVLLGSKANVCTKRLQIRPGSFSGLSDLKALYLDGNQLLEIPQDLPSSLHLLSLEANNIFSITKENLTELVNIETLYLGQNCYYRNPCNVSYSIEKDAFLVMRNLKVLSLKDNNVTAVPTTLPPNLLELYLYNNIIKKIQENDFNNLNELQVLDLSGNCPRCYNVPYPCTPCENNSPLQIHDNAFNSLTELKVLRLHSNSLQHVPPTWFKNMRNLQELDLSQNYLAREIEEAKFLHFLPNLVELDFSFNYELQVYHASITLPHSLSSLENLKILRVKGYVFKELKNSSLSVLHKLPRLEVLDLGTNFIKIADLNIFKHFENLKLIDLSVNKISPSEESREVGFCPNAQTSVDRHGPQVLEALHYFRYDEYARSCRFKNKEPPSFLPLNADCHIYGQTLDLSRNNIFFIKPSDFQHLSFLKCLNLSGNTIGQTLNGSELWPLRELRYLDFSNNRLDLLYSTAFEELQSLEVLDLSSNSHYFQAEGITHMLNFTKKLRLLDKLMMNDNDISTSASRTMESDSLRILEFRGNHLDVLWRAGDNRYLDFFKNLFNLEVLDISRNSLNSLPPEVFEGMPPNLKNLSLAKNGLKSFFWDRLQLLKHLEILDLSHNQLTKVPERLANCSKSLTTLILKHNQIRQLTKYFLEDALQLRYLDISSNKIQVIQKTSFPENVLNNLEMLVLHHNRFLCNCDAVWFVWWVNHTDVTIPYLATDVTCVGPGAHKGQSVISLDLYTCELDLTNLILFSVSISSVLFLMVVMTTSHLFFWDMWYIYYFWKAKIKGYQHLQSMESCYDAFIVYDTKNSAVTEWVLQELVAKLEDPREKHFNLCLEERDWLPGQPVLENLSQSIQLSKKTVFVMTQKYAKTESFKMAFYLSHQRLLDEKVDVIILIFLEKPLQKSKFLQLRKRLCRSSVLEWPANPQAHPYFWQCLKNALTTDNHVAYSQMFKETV

[8] = biological target: T5, Toll-like receptor 1 (Mus musculus) (UniProt Q9EPQ1); experiment: Inhibition TLR1-mediated NO production in mouse RAW264.7 cells at 300 nM
T5 sequence (whole entry): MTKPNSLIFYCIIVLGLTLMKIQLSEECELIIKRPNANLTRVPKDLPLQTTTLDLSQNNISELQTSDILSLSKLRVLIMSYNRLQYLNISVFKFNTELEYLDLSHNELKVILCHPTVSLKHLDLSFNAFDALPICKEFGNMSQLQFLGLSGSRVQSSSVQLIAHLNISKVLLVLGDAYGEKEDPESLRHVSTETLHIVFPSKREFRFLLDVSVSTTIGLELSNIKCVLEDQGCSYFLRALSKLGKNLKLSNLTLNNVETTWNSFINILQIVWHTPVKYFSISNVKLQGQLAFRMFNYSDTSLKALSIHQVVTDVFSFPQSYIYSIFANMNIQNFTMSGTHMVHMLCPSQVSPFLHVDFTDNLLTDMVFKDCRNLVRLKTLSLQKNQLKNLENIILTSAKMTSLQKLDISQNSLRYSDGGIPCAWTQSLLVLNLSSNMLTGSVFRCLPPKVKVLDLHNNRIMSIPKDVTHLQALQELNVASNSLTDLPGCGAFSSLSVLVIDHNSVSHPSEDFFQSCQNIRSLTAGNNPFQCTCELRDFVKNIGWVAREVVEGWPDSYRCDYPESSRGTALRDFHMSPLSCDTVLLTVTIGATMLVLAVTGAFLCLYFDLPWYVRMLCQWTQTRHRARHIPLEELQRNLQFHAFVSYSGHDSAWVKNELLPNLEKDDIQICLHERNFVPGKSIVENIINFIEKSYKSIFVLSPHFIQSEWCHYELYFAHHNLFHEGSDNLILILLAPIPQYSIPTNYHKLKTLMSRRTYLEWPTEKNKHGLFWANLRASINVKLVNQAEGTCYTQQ

Sequence of Toll-like receptor 4 (Homo sapiens) (O00206 whole entry): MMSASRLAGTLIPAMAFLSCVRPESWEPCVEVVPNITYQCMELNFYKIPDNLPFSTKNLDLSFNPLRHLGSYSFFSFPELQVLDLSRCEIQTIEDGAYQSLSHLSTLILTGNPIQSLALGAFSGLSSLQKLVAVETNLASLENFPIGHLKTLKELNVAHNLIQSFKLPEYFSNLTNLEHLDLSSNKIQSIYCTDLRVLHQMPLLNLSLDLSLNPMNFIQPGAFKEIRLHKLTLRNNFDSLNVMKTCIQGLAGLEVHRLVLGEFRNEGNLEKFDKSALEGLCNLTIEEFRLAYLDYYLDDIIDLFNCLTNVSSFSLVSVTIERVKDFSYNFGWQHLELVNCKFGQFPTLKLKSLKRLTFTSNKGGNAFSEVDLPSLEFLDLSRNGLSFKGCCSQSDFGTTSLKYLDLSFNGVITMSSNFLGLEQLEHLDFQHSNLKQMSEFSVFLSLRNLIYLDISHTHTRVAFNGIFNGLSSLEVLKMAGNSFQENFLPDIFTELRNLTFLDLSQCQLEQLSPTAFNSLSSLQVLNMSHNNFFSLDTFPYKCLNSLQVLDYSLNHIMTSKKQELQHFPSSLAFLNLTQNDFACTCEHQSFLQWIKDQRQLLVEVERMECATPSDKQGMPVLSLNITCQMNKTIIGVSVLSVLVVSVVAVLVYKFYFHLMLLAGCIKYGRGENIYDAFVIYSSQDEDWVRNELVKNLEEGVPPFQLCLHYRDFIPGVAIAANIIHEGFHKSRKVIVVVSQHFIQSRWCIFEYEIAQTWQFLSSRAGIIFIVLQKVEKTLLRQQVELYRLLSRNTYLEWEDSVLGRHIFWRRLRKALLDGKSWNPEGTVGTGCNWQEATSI
Sequence of Toll-like receptor 2 (Mus musculus) (Q9QUN7 whole entry): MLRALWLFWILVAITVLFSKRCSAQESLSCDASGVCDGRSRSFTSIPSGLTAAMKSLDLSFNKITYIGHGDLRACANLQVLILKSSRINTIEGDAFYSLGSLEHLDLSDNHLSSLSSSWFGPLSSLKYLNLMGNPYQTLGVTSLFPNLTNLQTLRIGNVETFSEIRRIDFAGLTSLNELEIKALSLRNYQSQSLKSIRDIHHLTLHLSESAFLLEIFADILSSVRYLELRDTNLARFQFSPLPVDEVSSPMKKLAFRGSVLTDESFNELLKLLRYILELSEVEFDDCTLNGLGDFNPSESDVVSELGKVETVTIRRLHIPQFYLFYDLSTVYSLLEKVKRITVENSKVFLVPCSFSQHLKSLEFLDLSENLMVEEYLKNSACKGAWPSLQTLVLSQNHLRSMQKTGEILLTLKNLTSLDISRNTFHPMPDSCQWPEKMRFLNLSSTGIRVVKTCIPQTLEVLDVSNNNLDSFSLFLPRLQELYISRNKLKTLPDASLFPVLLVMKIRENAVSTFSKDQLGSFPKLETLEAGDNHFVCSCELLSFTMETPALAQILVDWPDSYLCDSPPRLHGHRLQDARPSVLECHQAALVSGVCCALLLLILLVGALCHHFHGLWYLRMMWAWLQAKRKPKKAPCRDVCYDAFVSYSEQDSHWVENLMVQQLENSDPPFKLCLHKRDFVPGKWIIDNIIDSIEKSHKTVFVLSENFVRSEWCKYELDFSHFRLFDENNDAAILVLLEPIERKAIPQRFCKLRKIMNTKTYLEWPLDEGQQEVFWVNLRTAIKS

CCOc1ccc(OCC(O)CN(C)Cc2c(C)nn(Cc3ccccc3Cl)c2C)cc1 (configuration not stated) was tested, and the Activity [1] was “Active”, the Activity (RAW264.7) was “Non-toxic” and the Activity [2] was “Active”. For the same compound, the Activity [3] was “Active”, the Activity [4] was “inactive” and the Activity [5] was “inactive”. For the same compound, the Activity [6] was “inactive”, the Activity [7] was “inactive” and the Activity [8] was “inactive”.

With CC(C)CC(=O)Nc1ccc(OC(=O)C23CC4CC(CC(C4)C2)C3)cc1 the Activity [1] was “Active”, the Activity (RAW264.7) was “Non-toxic” and the Activity [2] was “Active”.
